For data set [1], the system named is rats. To be noted: ref Dugas et al., 2001, cited from earlier work.
The conditions of data set [2]: 25 mg/kg DAPM, ref Dugas et al., 2001, cited from earlier work.
Data set [3] in a line: Biliary excretion of DAPM metabolites. The settings on record: for biliary excretion, male compared to female rats: AUC analysis, 25 and 50 mg/kg DAPM; for AUC for DAPM metabolite elimination in the bile, Females: female rats; for AUC for DAPM metabolite elimination in the bile, Females / AUC for DAPM metabolite elimination in the bile, Males: bile collected 6 h, mean ± SEM, n=4–6; for AUC for DAPM metabolite elimination in the bile, Males: male rats. The class given is in vivo, Sprague Dawley rats. The method, boiled down:
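Sprague Dawley rats of both sexes (12–15 wk) under pentobarbital, with biliary, duodenal and peritoneal cannulas and duodenal taurocholate infusion; 1 h basal bile. Gavage of [14C]-test compound, 25 or 50 mg/kg in 35% ethanol, 2 mL/kg. Bile taken for 6 h in 15-min fractions, deproteinized, then C18 HPLC with UV 254 nm and radioisotope detection. Per-rat nmol-versus-time AUC; group mean ± SEM, n=4–6; two-way ANOVA.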

Like-named read-outs stand apart in the source and are kept apart here.

Take `Nc1ccc(Cc2ccc(N)cc2)cc1` [DAPM, 4,4’-Methylenedianiline]: the “threshold dose for observing injury” value is 25 mg/kg in data set [1] (female rats) and 50 mg/kg in data set [1] (male rats). For the same molecule, the “maximum rate of biliary excretion of metabolite” value in data set [2] (female rats, maximum at 45 min) is ~ 9 µg/min*kg; in data set [2] (male rats, maximum at 15 min), ~ 18 µg/min*kg. The “biliary excretion, male compared to female rats” value in data set [3] is listed as “biliary excretion in males was likewise greater than that in female rats”. The “AUC for DAPM metabolite elimination in the bile, Females” value (from here on “AUC … Females”) in data set [3] (DAPM 25 mg/kg by gavage) amounted to 29 ± 14 nmol·h; in data set [3] (DAPM 50 mg/kg by gavage), 67 ± 31 nmol·h. Further, the figures for the “AUC for DAPM metabolite elimination in the bile, Males” value (“AUC … in the bile, Males” below) in data set [3] (DAPM 25 mg/kg by gavage) and in data set [3] (DAPM 50 mg/kg by gavage) were 155 ± 22 nmol·h and 176 ± 74 nmol·h, respectively.

`CC(=O)Nc1ccc(Cc2ccc(N)cc2)cc1` [Metabolite M5, N-acetyl-DAPM]: the “biliary excretion, male compared to female rats” value in data set [3] is reported as “greater in male compared to female rats”. In data set [3] (DAPM 25 mg/kg by gavage), the “AUC … Females” value is 39 ± 13 nmol·h and the “AUC … in the bile, Males” value amounted to 175 ± 11 nmol·h. Besides, in data set [3] (DAPM 50 mg/kg by gavage), the “AUC … Females” value worked out at 132 ± 70 nmol·h and the “AUC … in the bile, Males” value stood at 259 ± 86 nmol·h.

(Values after publication PMC2614345 (Toxicology and applied pharmacology, 2008).)
